Reference: paper PMC5746459 (Journal of medicinal chemistry, 2017)
Entries after “also recorded” stand apart in the source; their conditions may differ. Where a name gives a salt, the structure may show the parent alone.

Assays:
Swiss Webster mice [1] = assay: Locomotor activity in mice; type: in vivo, mouse; details: i.p., 1 h session; for effect on locomotor activity: cocaine 5–40 mg/kg, 10a 3–56 mg/kg
Swiss Webster mice [2] = assay: Drug discrimination, mice trained to discriminate cocaine from saline; type: in vivo, mouse; details: for overall group response rate, % of control performance: mice, drug discrimination sessions, all doses tested
human DAT (hDAT) WT = human DAT (hDAT) WT (Homo sapiens, UniProt Q01959); assay: [3H]DA uptake inhibition in COS7 cells transiently expressing DAT WT; type: cell-based
[3] = Phase I metabolic stability in mouse liver microsomes; type: in vitro ADME; details: mouse liver microsomes with and without NADPH
Method in brief: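 Test compound at 10 uM final was incubated in triplicate with 0.5 mg/mL mouse liver microsomes in 100 mM potassium phosphate, pH 7.4. The NADPH regenerating system contained 1.3 mM NADPH, 3.3 mM glucose 6-phosphate, 3.3 mM MgCl2, 0.4 U/mL glucose-6-phosphate dehydrogenase and sodium citrate. Reactions were started by adding microsomes, with cofactor-free controls. Percent remaining over time was measured by LC/MS/MS; mean ± S.E.M., n=3 per time point.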

mice = details: previous studies; cited from earlier work

Sequence of human DAT (hDAT) WT (Q01959 whole entry): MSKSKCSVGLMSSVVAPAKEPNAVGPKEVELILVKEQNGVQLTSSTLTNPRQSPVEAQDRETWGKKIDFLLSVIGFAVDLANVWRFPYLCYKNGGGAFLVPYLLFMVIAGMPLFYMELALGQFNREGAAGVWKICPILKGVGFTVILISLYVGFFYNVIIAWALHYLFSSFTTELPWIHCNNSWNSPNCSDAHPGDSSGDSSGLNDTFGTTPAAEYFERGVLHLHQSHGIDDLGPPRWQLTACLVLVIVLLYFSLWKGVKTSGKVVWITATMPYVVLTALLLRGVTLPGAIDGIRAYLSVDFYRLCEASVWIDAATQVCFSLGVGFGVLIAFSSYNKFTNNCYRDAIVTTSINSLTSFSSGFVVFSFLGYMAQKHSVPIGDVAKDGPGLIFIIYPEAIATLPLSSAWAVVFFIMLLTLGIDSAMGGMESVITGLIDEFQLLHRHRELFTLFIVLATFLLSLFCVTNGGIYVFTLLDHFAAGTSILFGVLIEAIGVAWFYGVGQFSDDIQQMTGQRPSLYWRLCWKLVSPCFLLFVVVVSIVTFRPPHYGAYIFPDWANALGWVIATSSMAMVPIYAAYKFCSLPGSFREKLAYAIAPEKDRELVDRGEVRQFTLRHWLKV

COC(=O)[C@H]1[C@@H](OC(=O)c2ccccc2)C[C@@H]2CC[C@H]1N2C [compound 1, cocaine, reference compound]
maximum locomotor activity, % of activity counts compared to vehicle (Swiss Webster mice [1]; 20 and 40 mg/kg): ≈ 300% | effect on locomotor activity (Swiss Webster mice [1]): dose-dependently increased locomotion | overall group response rate, % of control performance (Swiss Webster mice [2]): ≥ 50%

CN(C)CCN1C2CCC1CC(OC(c1ccc(F)cc1)c1ccc(F)cc1)C2 (stereo not shown) [10a, 2-(3-(bis(4-fluorophenyl)methoxy)-8-azabicyclo[3.2.1]octan-8-yl)-N,N-dimethylethanamine Oxalate]
DA uptake inhibition potency relative to cocaine (times higher) (human DAT (hDAT) WT): > 4 | Phase I metabolic stability [3]: complete stability under all conditions | effect on locomotor activity (Swiss Webster mice [1]): None of the doses of 10a significantly increased activity counts more than vehicle; also recorded: failed to produce a significant increase in locomotor activity; also recorded: did not significantly increase locomotor activity | substitution for cocaine discriminative stimulus (Swiss Webster mice [2]; mice trained with cocaine 10 mg/kg vs saline, 5 or 30 min pretreatment): failed to substitute for cocaine; also recorded: did not generalize to the cocaine discriminative stimulus | overall group response rate, % of control performance (Swiss Webster mice [2]): ≥ 50%

Cc1ccc(C2CC3CCC(C2c2cc(-c4ccc(Cl)cc4)no2)N3C)cc1 (stereo not shown) [compound 5]
stimulation of locomotor activity (mice): fails to stimulate locomotor activity in mice

CN1[C@H]2CC[C@@H]1[C@@H](c1cc(-c3ccccc3)no1)[C@H](OC(c1ccc(F)cc1)c1ccc(F)cc1)C2 [S-(+)-19a, S-(+)-2β-(3-Phenylisoxazol-5-yl)-3α-[bis(4-fluorophenyl)methoxy]tropane]
Ki (human DAT (hDAT) WT; read-out: DAT WT Ki, [3H]DA uptake inhibition, COS7 cells transiently expressing DAT WT, mean [s.e.m. interval]): 212 nM

NCCc1ccc(O)c(O)c1 [Dopamine, reference compound]
Km (human DAT (hDAT) WT; read-out: DAT WT, Dopamine (kM), [3H]DA uptake, COS7 cells transiently expressing DAT WT, mean [s.e.m. interval]): 0.999 µM

Cc1ccc(-c2cc(C3C(c4ccc(Cl)cc4)CC4CCC3N4C)on2)cc1 (stereo not shown) [compound 6]
stimulation of locomotor activity (mice): does stimulate locomotion

CN(C)CCN1C2CCC1CC(NC(c1ccc(F)cc1)c1ccc(F)cc1)C2 (stereo not shown) [10b, N-(Bis(4-fluorophenyl)methyl)-8-(2-(dimethylamino)ethyl)-8-azabicyclo[3.2.1]octan-3-amine Oxalate]
DA uptake inhibition potency relative to cocaine (times higher) (human DAT (hDAT) WT): > 4
